Data published in article PMC2788794 (Chemistry & biology, 2009).

Key:
[1] = system: platelets; conditions: cited from earlier work; for inhibition of Fbg binding to platelets: ref Bennett et al., 1988
[2] = system: αIIbβ3 CHO K1 cells; test: Cell adhesion inhibition assay with soluble peptides; format: cell-based; conditions: soluble peptide 1 pM to 100 µM; 0.5% GRGDSC monolayer; 300 µM cRGDFG
[3] = system: platelets; conditions: ref Bennett et al., 1988; cited from earlier work
[4] = system: αIIbβ3 CHO K1 cells; test: Adhesion of transfected cells to GRGDSC monolayer in presence of inhibitors; format: cell-based; conditions: 0.5% GRGDSC SAM
[5] = system: αIIbβ3; conditions: platelets; ref Bennett et al., 1988; cited from earlier work
[6] = system: CHO K1 cells; test: Block of cell attachment to GRGDSC monolayer by cRGDFG; format: cell-based; conditions: cRGDFG 300 µM; 0.5% GRGDSC SAM
Method in brief: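 Untransfected CHO K1 cells (F12K, 10% FBS, 37 °C, 5% CO2) were seeded on 0.5% GRGDSC SAMs, with or without cRGDFG 300 µM. The GRGDSC surface was made by coupling cysteine-terminated peptide (1 mM, 37 °C, 1 h) to a maleimide-presenting monolayer with tri(ethylene glycol) background. Adherent cells were scored by optical microscopy.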

[7] = system: αvβ3; conditions: ref Haubner et al., 1996; cited from earlier work
[8] = system: αIIbβ3 CHO K1 cells; test: Cell adhesion assay on self-assembled monolayers presenting immobilized peptides; format: cell-based; conditions: Fbg adsorbed on dodecanethiol (hydrophobic) monolayer; 300 µM cRGDFG

## AGDV
[1]; soluble peptide competing with radiolabeled Fbg, ref Plow et al., 1985
  inhibition of Fbg binding to activated platelets: failure of an AGDV peptide to inhibit Fbg binding
[2]
  block of cell attachment by soluble peptide to a monolayer presenting GRGDS: blocked cell attachment

## HHLGGAKQAGDV
[2]
  block of cell attachment by soluble peptide to a monolayer presenting GRGDS: blocked cell attachment

## LGGAKQAGDV
[1]
  inhibition of Fbg binding to platelets: inhibited Fbg binding to platelets with an affinity comparable to that of RGDS
[3]
  inhibition of binding of A2A9 to platelets: could inhibit the binding of A2A9

## PAC-1
[4]; PAC-1 antibody together with cRGDFG 300 µM
  effect on adhesion of αIIbβ3 CHO K1 cells to a monolayer presenting GRGDSC: prevented cell adhesion

## RGDS
[1]
  inhibition of Fbg binding to platelets: blocked the binding of both PAC-1 and Fbg to platelets with equal potency
[5]
  inhibition of PAC-1 binding: blocked the binding of both PAC-1 and Fbg to platelets with equal potency

## cRGDFG (head to tail)
[6]
  block of attachment of CHO K1 cells to a monolayer presenting GRGDSC: efficiently block the attachment
[7]
  affinity for αvβ3 relative to that for αIIbβ3: approximately 1,400 fold
[4]; cRGDFG 300 µM
  effect on adhesion of αIIbβ3 CHO K1 cells to a monolayer presenting GRGDSC: did not interfere with adhesion

B1: Fbg: Human fibrinogen, plasma protein, adsorbed to hydrophobic monolayer as positive control (protein)
chain 1: ADSGEGDFLAEGGGVRGPRVVERHQSACKDSDWPFCSDEDWNYKCPSGCRMKGLIDEVNQDFTNRINKLKNSLFEYQKNNKDSHSLTTNIMEILRGDFSSANNRDNTYNRVSEDLRSRIEVLKRKVIEKVQHIQLLQKNVRAQLVDMKRLEVDIDIKIRSCRGSCSRALAREVDLKDYEDQQKQLEQVIAKDLLPSRDRQHLPLIKMKPVPDLVPGNFKSQLQKVPPEWKALTDMPQMRMELERPGGNEITRGGSTSYGTGSETESPRNPSSAGSWNSGSSGPGSTGNRNPGSSGTGGTATWKPGSSGPGSTGSWNSGSSGTGSTGNQNPGSPRPGSTGTWNPGSSERGSAGHWTSESSVSGSTGQWHSESGSFRPDSPGSGNARPNNPDWGTFEEVSGNVSPGTRREYHTEKLVTSKGDKELRTGKEKVTSGSTTTTRRSCSKTVTKTVIGPDGHKEVTKEVVTSEDGSDCPEAMDLGTLSGIGTLDGFRHRHPDEAAFFDTASTGKTFPGFFSPMLGEFVSETESRGSESGIFTNTKESSSHHPGIAEFPSRGKSSSYSKQFTSSTSYNRGDSTFESKSYKMADEAGSEADHEGTHSTKRGHAKSRPVRGIHTSPLGKPSLSP
chain 2: QGVNDNEEGFFSARGHRPLDKKREEAPSLRPAPPPISGGGYRARPAKAAATQKKVERKAPDAGGCLHADPDLGVLCPTGCQLQEALLQQERPIRNSVDELNNNVEAVSQTSSSSFQYMYLLKDLWQKRQKQVKDNENVVNEYSSELEKHQLYIDETVNSNIPTNLRVLRSILENLRSKIQKLESDVSAQMEYCRTPCTVSCNIPVVSGKECEEIIRKGGETSEMYLIQPDSSVKPYRVYCDMNTENGGWTVIQNRQDGSVDFGRKWDPYKQGFGNVATNTDGKNYCGLPGEYWLGNDKISQLTRMGPTELLIEMEDWKGDKVKAHYGGFTVQNEANKYQISVNKYRGTAGNALMDGASQLMGENRTMTIHNGMFFSTYDRDNDGWLTSDPRKQCSKEDGGGWWYNRCHAANPNGRYYWGGQYTWDMAKHGTDDGVVWMNWKGSWYSMRKMSMKIRPFFPQQ
chain 3: YVATRDNCCILDERFGSYCPTTCGIADFLSTYQTKVDKDLQSLEDILHQVENKTSEVKQLIKAIQLTYNPDESSKPNMIDAATLKSRKMLEEIMKYEASILTHDSSIRYLQEIYNSNNQKIVNLKEKVAQLEAQCQEPCKDTVQIHDITGKDCQDIANKGAKQSGLYFIKPLKANQQFLVYCEIDGSGNGWTVFQKRLDGSVDFKKNWIQYKEGFGHLSPTGTTEFWLGNEKIHLISTQSAIPYALRVELEDWNGRTSTADYAMFKVGPEADKYRLTYAYFAGGDAGDAFDGFDFGDDPSDKFFTSHNGMQFSTWDNDNDKFEGNCAEQDGSGWWMNKCHAGHLNGVYYQGGTYSKASTPNGYDNGIIWATWKTRWYSMKKTTMKIIPFNRLTIGEGQQHHLGGAKQAGDV
[8]
  adhesion and spreading of αIIbβ3 CHO cells on adsorbed Fbg (positive control): adhered and spread
